# Assay results: ChEMBL document CHEMBL1141874, “Synthesis and biological evaluation of novel bisheterocycle-containing compounds as potential anti-influenza virus agents” (Bioorg Med Chem Lett, 2005)
# Calls of active or inactive are those of the source. The rule behind the calls is not given here.
# Experiments:
# Influenza A virus [1] = assay: Cytotoxicity in MDCK cells infected with influenza A H3N2 virus; format: functional
# Summary of the method: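 Confluent MDCK monolayers were infected with influenza A H3N2 (A3 China/15/90) for 2 h at 37 °C, then the inoculum was removed and a range of compound concentrations added. Cultures were read when the virus control reached 4+ CPE. The value is the concentration causing microscopically detectable toxicity in the virus-infected cultures.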
# Influenza B virus = assay: Inhibitory activity against influenza B virus; format: functional, organism-based
# Influenza A virus [2] = assay: Antiviral activity against influenza A H3N2 virus in MDCK cells; format: functional, organism-based
# Summary of the method: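 Confluent MDCK monolayers were infected with influenza A H3N2 (A3 China/15/90) for 2 h at 37 °C. The inoculum was removed and the cells were treated with a range of compound concentrations. CPE was scored once the virus control reached 4+. The concentration giving 50% reduction of virus-induced CPE was found by Reed–Muench interpolation.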
# [3] = Influenza A virus, H3N2, MDCK, read-out: IC50
Compound,CC50 (Influenza A virus [1]),Activity (Influenza B virus),IC50 (Influenza A virus [2]; [3]) [mg/L],IC50 (Influenza A virus [2]; mdck)
COC(=O)c1nc(-c2csc([C@@H](NC(=O)C(C)(C)C)C(C)C)n2)oc1C,577 mg/L,inactive,–,–
C=CCCC(=O)N[C@H](c1nc(-c2nc(C(=O)OC)c(C)o2)cs1)C(C)C,577 mg/L,inactive,–,–
CCC(=O)N[C@H](c1nc(-c2nc(C(=O)OC)c(C)o2)cs1)C(C)C,577 mg/L,inactive,–,–
COC(=O)c1nc(-c2csc([C@@H](NC(=O)C3CCCCC3)C(C)C)n2)oc1C,144 mg/L,inactive,43.6,–
Cc1oc2nc1C(=O)N[C@@H](C)c1nc(co1)C(=O)N[C@@H](CC(C)C)C(=O)N1CCC[C@H]1C(=O)N[C@@H](C(C)C)c1nc-2cs1 [LEUCAMIDE A],inactive,–,–,Not Active
COC(=O)c1coc([C@H](C)NC(=O)c2nc(-c3csc([C@@H](NC(=O)CC=C(C)C)C(C)C)n3)oc2C)n1,577 mg/L,inactive,–,–
Cc1oc(-c2csc([C@@H](NC(=O)CC3=CCCC3)C(C)C)n2)nc1C(=O)O,481 mg/L,inactive,29,–
COC(=O)c1nc(-c2csc([C@@H](NC(=O)c3cccc(F)c3)C(C)C)n2)oc1C,> 1000 mg/L,inactive,> 86.2,–
COC(=O)c1nc(-c2csc([C@@H](NC(=O)CC3=CCCCC3)C(C)C)n2)oc1C,231 mg/L,inactive,–,–
COC(=O)c1nc(-c2csc([C@@H](NC(=O)c3ccccc3OC)C(C)C)n2)oc1C,333 mg/L,inactive,47.7,–
COC(=O)c1coc([C@H](C)NC(=O)c2nc(-c3csc([C@@H](NC(=O)C4CCCCC4)C(C)C)n3)oc2C)n1,144 mg/L,inactive,–,–
COC(=O)c1nc(-c2csc([C@@H](NC(=O)CC3=CCCC3)C(C)C)n2)oc1C,333 mg/L,inactive,–,–
COC(=O)c1nc(-c2csc([C@@H](NC(=O)C3CCC3)C(C)C)n2)oc1C,500 mg/L,inactive,–,–
NC(=O)c1ncn([C@@H]2O[C@H](CO)[C@@H](O)[C@H]2O)n1 [RIBAVIRIN],–,–,3.73,–
COC(=O)c1nc(-c2csc([C@@H](NC(=O)CCC=C(C)C)C(C)C)n2)oc1C,577 mg/L,inactive,37,–
CCC(=O)N[C@H](c1nc(-c2nc(C(=O)N[C@@H](C)c3nc(C(=O)OC)co3)c(C)o2)cs1)C(C)C,577 mg/L,inactive,–,–
COC(=O)c1coc([C@H](C)NC(=O)c2nc(-c3csc([C@@H](NC(=O)CC4=CCCCC4)C(C)C)n3)oc2C)n1,577 mg/L,inactive,44.5,–
C/C=C(\C)C(=O)N[C@H](c1nc(-c2nc(C(=O)OC)c(C)o2)cs1)C(C)C,231 mg/L,inactive,37,–
COC(=O)c1nc(-c2csc([C@@H](NC(=O)CC=C(C)C)C(C)C)n2)oc1C,> 1000 mg/L,inactive,192,–
COC(=O)c1nc(-c2csc([C@@H](N)C(C)C)n2)oc1C,577 mg/L,inactive,259,–
COc1ccccc1C(=O)N[C@H](c1nc(-c2nc(C(=O)O)c(C)o2)cs1)C(C)C,333 mg/L,inactive,29,–
COC(=O)c1coc([C@H](C)NC(=O)c2nc(-c3csc([C@@H](NC(=O)c4cccc(F)c4)C(C)C)n3)oc2C)n1,577 mg/L,inactive,77,–
